Compound activity as filed in PubChem BioAssay.
In the library only some 2.3% were active in any assay of this set; here they are far more common.
OXTR potentiator = potentiates the human oxytocin receptor response; P30559; CHO-OTR cells, Fluo-8 calcium fluorescence, potentiator mode; 0% = oxytocin EC15, 100% = EC100; activation, % at 3 µM; hit rate 0.061% among 320,000; AID 2445;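 active = activation above that plate's cutoff, the mean activation of tested compounds plus 3 SD, cut at about 6.6% in these data, passing the limit was not always enough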;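 note: 100% uses oxytocin at 75 nM as the full agonist control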
Target sequence (P30559 whole entry, looked up): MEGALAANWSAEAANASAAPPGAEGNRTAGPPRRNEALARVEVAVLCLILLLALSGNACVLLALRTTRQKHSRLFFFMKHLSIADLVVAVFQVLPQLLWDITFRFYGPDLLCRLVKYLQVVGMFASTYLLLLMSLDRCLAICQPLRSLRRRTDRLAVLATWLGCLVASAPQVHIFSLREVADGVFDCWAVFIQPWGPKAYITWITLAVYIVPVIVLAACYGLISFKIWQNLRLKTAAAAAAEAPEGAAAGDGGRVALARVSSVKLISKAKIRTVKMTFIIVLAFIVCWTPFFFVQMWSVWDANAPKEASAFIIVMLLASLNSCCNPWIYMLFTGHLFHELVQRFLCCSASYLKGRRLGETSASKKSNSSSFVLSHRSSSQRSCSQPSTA
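Dosing: Single dose, 3.0 µM nominal final compound concentration | Material: Human OTR in CHO cells | Technique: Kinetic Fluo-8 calcium fluorescence | Benchmarks: EC15 oxytocin alone as 0%, 75 nM oxytocin as 100% | Probe or stimulus: Oxytocin at about EC15, sub-maximal agonist stimulus | Incubation: Compound 6 min at room temperature before oxytocin, 100 s read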
TAAR1 antagonist = human TAAR1 antagonism; CHO RD-HGA16 TAAR1, Fluo-8 calcium fluorescence, antagonist; hit rate 1.5% among 360,000; AID 624466; inhibition, % at 3 µM;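 active = inhibition above a per-plate cutoff, the mean inhibition of test compounds on that plate plus 3 SD, cut at about 49% in these data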;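 note: 0% = DMSO plus EC80 beta-PEA response and 100% = DMSO alone without agonist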
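Test system: hTAAR1-expressing CHO RD-HGA16 cells, Gα16-coupled; Probe or stimulus: EC80 β-phenethylamine stimulus; Compound dosing: single nominal final test compound concentration of 3 µM; Timing: 140 s kinetic read after compound, 140 s after agonist; Signal: Fluo-8 calcium-sensitive fluorescence; Measure: % inhibition of agonist calcium response; Controls: DMSO and EC80 PEA controls.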
OXTR ag = activates the human oxytocin receptor. P30559. CHO-OTR cells, Fluo-8 calcium fluorescence; normalized: DMSO 0%, oxytocin 100%. activation, % at 3 µM. hit rate 0.32% among 320,000. AID 2435;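 active = activation above the mean of all tested compounds plus 3 SD, cutoff set per screening run, cut at about 20% in these data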;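 note: peak over basal fluorescence ratio from a 100 s FLIPR kinetic read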
V1R ag counter = counter-screen for oxytocin receptor agonists: human V1a receptor agonists | activation, % at 3 µM | CHO-V1R cells, Fluo-8 calcium fluorescence, agonist mode; 0% DMSO, 100% 3 nM vasopressin | P37288 | hit rate 0.25% among 320,000 | AID 2797;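 active = activation above the mean activation of all tested compounds plus 3 SD, per screening run, cut at about 20% in these data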;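 note: signal is peak over basal fluorescence ratio across a 100 second FLIPR read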
TAAR1 agonist = human TAAR1 agonism | AID 624467 | hit rate 0.99% among 360,000 | activation, % at 3 µM | CHO RD-HGA16 TAAR1, Fluo-8 calcium fluorescence; vehicle wells 0%, saturating PEA agonist 100% | Q96RJ0;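 active = activation above the mean activation of all test compounds in the run plus 3 SD, cut at about 38% in these data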
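Assay system – CHO-derived RD-HGA16 cells with stable Gα16 and human TAAR1 · Compound dosing – one-point dosing at 3 µM (nominal) · Incubation – 17-24 h seeding, 75 min 37 °C dye, 30 min RT · Measured by – kinetic Fluo-8 calcium fluorescence · Control set – DMSO vehicle as 0%, PEA at EC100 as 100% · Repeats – single well for each compound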
nonsel antag count = nonselective antagonist in TAAR1 antagonist counter-screen; shares compounds with TAAR1 antagonist; counterscreen cell line, calcium fluorescence, antagonist mode; inhibition, % at 3 µM; hit rate 77% among 2,400; in the data active = inhibition above about 22%;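 note: CHO-Ga16 host cells stimulated with ATP at an EC80 level; 0% = agonist EC80 plus vehicle and 100% = vehicle without agonist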
TAAR1 ant conf = human TAAR1 antagonism, confirmed. shares compounds with TAAR1 antagonist. TAAR1-expressing cells, fluorescence antagonist read-out. hit rate 40% among 2,400. inhibition, % at 3 µM; in the data active = inhibition above about 49%;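 note: CHO-Ga16 host cells challenged with agonist PEA near its EC80; 0% = agonist at EC80 plus vehicle and 100% = vehicle with no agonist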
Ga16 nonsel ag = nonselective Ga16 agonism, counter-screen | hit rate 18% among 2,400 | AID 651953 | Ga16-expressing cells, calcium fluorescence, agonist counterscreen | shares compounds with TAAR1 antagonist | activation, % at 3 µM; in the data active = activation above about 12%;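 note: 0% = vehicle wells and 100% = saturating stimulus response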
TAAR1 ag counter = activates human TAAR1 in antagonist counter-screen; hTAAR1 cell line, fluorescence activation, agonist mode; activation, % at 3 µM; hit rate 2% among 2,400; AID 651955; shares compounds with TAAR1 antagonist; in the data active = activation above about 37%;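 note: CHO cells stably expressing TAAR1 with calcium dye readout; 0% = DMSO vehicle and 100% = full agonist response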
The depositor's hits bear a star.

`NC(=O)c1nsc(C(=O)N(Cc2cccnc2)C(C(=O)NCc2ccccc2)c2ccc(O)cc2)c1N` (stereo unspecified) gave OXTR potentiator -6.3, TAAR1 antagonist -10.8, OXTR ag -0.8, V1R ag counter -0.3 and TAAR1 agonist 1.7.
`CC(C)COc1cccc(-c2cc(C(=O)N/N=C/c3ccncc3)c3ccccc3n2)c1` gave TAAR1 antagonist 60.8*, TAAR1 agonist 3.4, nonsel antag count 7.9, TAAR1 ant conf 27.1, Ga16 nonsel ag 5.6 and TAAR1 ag counter 18.1.
For O=[N+]([O-])c1cccc(-c2ccc(/C=N/Nc3nc(N4CCCCC4)nc(N4CCCCC4)n3)o2)c1 the results were OXTR potentiator -5.8, TAAR1 antagonist 51.7*, OXTR ag 0.1, V1R ag counter 0.8, TAAR1 agonist 6.1, nonsel antag count 19.0, TAAR1 ant conf 34.9, Ga16 nonsel ag 4.5 and TAAR1 ag counter 6.3.
`Cc1[nH]c2ccccc2c1C(=O)COC(=O)Cn1c(C(F)(F)F)nc2ccccc21` gave OXTR potentiator -10.3, TAAR1 antagonist 63.9*, OXTR ag 10.2, V1R ag counter 8.1, TAAR1 agonist 15.3, nonsel antag count 36.8*, TAAR1 ant conf 54.5*, Ga16 nonsel ag 13.4* and TAAR1 ag counter 23.5.
`CC(=O)Nc1ccc(S(=O)(=O)N(C)CC(=O)OCC(=O)c2cc(C)n(-c3ccc4c(c3)OCO4)c2C)cc1` gave OXTR potentiator -6.2, TAAR1 antagonist 55.7*, OXTR ag -0.4, V1R ag counter 0.5, TAAR1 agonist 11.4, nonsel antag count 22.7*, TAAR1 ant conf 35.9, Ga16 nonsel ag 7.4 and TAAR1 ag counter 5.7.
`Cc1ccc(NC(=O)CSc2nc(=O)n(CCCN3CCOCC3)c3c2CCCC3)c(C)c1` gave OXTR potentiator -0.7, TAAR1 antagonist -6.6, OXTR ag -1.6, V1R ag counter 0.1 and TAAR1 agonist -2.1.
`CSc1ccc(CCNC(=O)CN2C(=O)c3cccnc3Oc3ccc(C)cc32)cc1` gave OXTR potentiator -10.3, TAAR1 antagonist 74.3*, OXTR ag 2.3, V1R ag counter 3.8, TAAR1 agonist 7.9, nonsel antag count 24.9*, TAAR1 ant conf 53.2*, Ga16 nonsel ag 6.9 and TAAR1 ag counter 9.4.
`CC/C(=C(/CC)c1ccc(O)cc1)c1ccc(O)cc1` gave OXTR potentiator -5.6, TAAR1 antagonist 56.9*, OXTR ag -0.9, V1R ag counter 1.8, TAAR1 agonist 0.3, nonsel antag count 23.2*, TAAR1 ant conf 37.4, Ga16 nonsel ag 3.9 and TAAR1 ag counter 11.5.
CN(C)CCCN(C(=O)/C=C/c1cccs1)c1nc2ccc(F)cc2s1 was read as OXTR potentiator -5.4, TAAR1 antagonist -10.0, OXTR ag 11.9, V1R ag counter 8.3 and TAAR1 agonist 13.6.
CC1CC1c1ccc(/C=C(\C#N)C(=O)Nc2ccccc2Cl)o1 (stereo unspecified) was read as OXTR potentiator -6.9, TAAR1 antagonist 1.7, OXTR ag -0.6, V1R ag counter 0.7 and TAAR1 agonist 1.6.
`N#Cc1c(Cl)nc(N/N=C/c2ccccc2)c(Cl)c1Cl` gave OXTR potentiator -9.8, TAAR1 antagonist 29.5, OXTR ag -1.2, V1R ag counter -0.7 and TAAR1 agonist 9.9.
Screening CN(C)c1ccc(C(C(=O)NCc2ccccc2)N(Cc2ccco2)C(=O)c2snc(C(N)=O)c2N)cc1 (stereo unspecified) returned OXTR potentiator -15.2, TAAR1 antagonist 71.1*, OXTR ag 2.5, V1R ag counter 4.7, TAAR1 agonist 18.2, nonsel antag count 27.4*, TAAR1 ant conf 57.6*, Ga16 nonsel ag 8.1 and TAAR1 ag counter 10.5.
